High-throughput results as filed in PubChem BioAssay.
TCR-CD3 inh – inhibitors of human TCR-CD3 interaction; AID 651800; TAMRA-labeled TCR probe fluorescence, biochemical; inhibition, % at 9.4 µM; 360,000 compounds, 0.37% hits; in the data active = inhibition above about 19%;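 also: recombinant mutant TCR 2C K166C tagged with TAMRA read by polarization; 0% = receptor in buffer alone and 100% = receptor with positive control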
PAD4 inh – blocks human protein arginine deiminase 4; Q9UM07; 330,000 compounds, 0.41% hits; inhibition, % at 6.36 µM; AID 485272; recombinant PAD4, RCA probe fluorescence polarization;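 active = percent inhibition above a cutoff equal to the mean of all tested compounds plus 3 SD, cut at about 15% in these data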;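 also: 0% = PAD4 with RCA probe and DMSO and 100% = probe without PAD4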
PRMT1 inh – blocks human protein arginine methyltransferase 1. 370,000 compounds, 1.3% hits. recombinant PRMT1, activity-based probe fluorescence polarization. inhibition, % at 2.79 µM. Q99873. AID 652257;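 active = inhibition above about 21% made by adding two undisclosed values, limit read from the data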
ABHD4 inh – inhibitors of mouse ABHD4 | 370,000 compounds, 0.54% hits | Q8VD66 | inhibition, % at 8.92 µM | purified mABHD4, FP-Rh probe fluorescence polarization;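 active = inhibition exceeding the mean over every tested compound plus 3 SD, cut at about 30% in these data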;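 also: 0% = plate median of compound wells and 100% = S159A mutant with DMSO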
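system = mouse ABHD4 enzyme, wild type | medium = HEPES pH 7.0, NaCl, Pluronic buffer | also added = FP-Rh probe | incubation = Enzyme–compound pre-incubation 45 min, then probe 60 min, both 25 °C | technique = fluorescence polarization, excitation 525 nm, emission 598 nm, BODIPY TMR filters | controls = S159A mutant high control, sample median low control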
HTRA1 inh – inhibitors of human serine peptidase HTRA1 | Q92743 | 340,000 compounds, 0.5% hits | inhibition, % at 5.96 µM | recombinant HTRA1, FP-rhodamine activity-based probe, fluorescence polarization | AID 504803; in the data active = inhibition above about 36%;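 also: 0% = enzyme with DMSO and 100% = wells lacking enzyme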
SIAE primary – blocks human sialic acid acetylesterase | Q9HAT2 | SIAE FP-Rh probe binding, fluorescence polarization | inhibition, % at 9.66 µM | 370,000 compounds, 0.69% hits | AID 1053197;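 active = inhibition above a cutoff: mean of compounds within the control limits plus 3 SD of those, cut at about 17% in these data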;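 also: 0% = plate median of compound wells and 100% = probe without SIAE protein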
Target sequence (Q9HAT2 whole entry, looked up): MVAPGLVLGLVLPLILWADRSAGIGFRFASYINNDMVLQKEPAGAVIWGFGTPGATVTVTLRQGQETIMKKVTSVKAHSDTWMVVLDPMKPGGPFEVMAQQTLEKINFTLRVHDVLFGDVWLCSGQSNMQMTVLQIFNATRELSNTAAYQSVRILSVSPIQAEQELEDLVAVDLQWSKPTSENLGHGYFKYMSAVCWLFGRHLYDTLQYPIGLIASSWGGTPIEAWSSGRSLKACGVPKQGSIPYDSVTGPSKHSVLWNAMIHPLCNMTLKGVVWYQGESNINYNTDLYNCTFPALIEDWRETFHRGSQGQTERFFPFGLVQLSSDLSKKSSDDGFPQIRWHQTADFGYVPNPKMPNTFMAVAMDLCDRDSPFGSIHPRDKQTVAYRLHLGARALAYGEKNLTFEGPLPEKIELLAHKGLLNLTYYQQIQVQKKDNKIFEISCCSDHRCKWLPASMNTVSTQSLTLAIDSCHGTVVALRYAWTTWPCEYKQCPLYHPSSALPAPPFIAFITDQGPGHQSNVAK
SIAE confirm – confirmation of human SIAE inhibitors. 2,300 compounds, 13% hits. SIAE FP-Rh activity-based probe, fluorescence polarization. inhibition, % at 9.66 µM. shares compounds with SIAE primary. AID 1117263;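 active = mean inhibition of the replicates above the hit cutoff set in the primary screen, cut at about 17% in these data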;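 also: 0% = SIAE with DMSO and probe and 100% = probe without SIAE; inhibitors lower polarization as more probe stays unbound to SIAE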
Numbers without * were called inactive. Hits are enriched below; roughly 2.9% of the tested compounds scored in any of these assays.

`O=C(c1ccccc1)c1ccncc1` gave TCR-CD3 inh -1, PAD4 inh -2, PRMT1 inh -4, ABHD4 inh -5, HTRA1 inh 12, SIAE primary 28* and SIAE confirm 4.
For COc1ccc(OC)c(CN2C(=O)CSCC2(C)c2nnnn2C2CCCC2)c1 (centres undefined) the results were PRMT1 inh -5, ABHD4 inh 1 and SIAE primary 1.
Screening Oc1ccc(Nc2nc(-c3ccccc3O)nc3ccccc23)cc1 returned TCR-CD3 inh -3, PRMT1 inh 1, ABHD4 inh 3, HTRA1 inh 2, SIAE primary 26* and SIAE confirm 1.
Screening CCn1c(O)c(C2=c3ccccc3=NC2=O)c2cc(Br)ccc21 returned TCR-CD3 inh 2, PAD4 inh 2, PRMT1 inh 12, ABHD4 inh 12 and SIAE primary -5.
`Brc1ccccc1Cn1nnc(-c2ccc(N3CCOCC3)cc2)n1` gave PRMT1 inh -1, ABHD4 inh -3 and SIAE primary 5.
For COC(=O)[C@]12C[C@H](CC(=O)NCCCN3CCCC3=O)C(=O)N(Cc3ccc4c(c3)OCO4)C1=C[C@H](C(C)(C)C)O[C@@H]2C the results were TCR-CD3 inh 6, PRMT1 inh -2, ABHD4 inh 3 and SIAE primary -1.
Screening CC(=O)c1ccc(NC(=S)NC(=O)/C=C/c2ccco2)cc1 returned TCR-CD3 inh 8, PAD4 inh -2, PRMT1 inh 11, ABHD4 inh 15, HTRA1 inh -5 and SIAE primary 6.
`O=C(COC(=O)c1ccc(O)cc1)Nc1ncc(Cl)cc1Cl` gave TCR-CD3 inh 0, PAD4 inh -1, PRMT1 inh 1, ABHD4 inh 1, HTRA1 inh 2 and SIAE primary -1.
For CCCCn1c(N)c(N(CC(C)C)C(=O)c2ccc(N3C(=O)c4ccccc4C3=O)cc2)c(=O)[nH]c1=O the results were TCR-CD3 inh 2, PAD4 inh -4, PRMT1 inh -3, ABHD4 inh 3, HTRA1 inh -1 and SIAE primary -2.
For CC(Oc1cc2oc(=O)c3c(c2cc1Cl)CCC3)C(=O)N1C[C@H]2C[C@@H](C1)c1cccc(=O)n1C2 (some centres undefined) the results were TCR-CD3 inh 0, PAD4 inh 0, PRMT1 inh 0, ABHD4 inh 8, HTRA1 inh -9, SIAE primary 18* and SIAE confirm 0.
`O=C(NCc1ccc(F)cc1)C1CCCN1C(=O)Nc1ccc(Cl)cc1` (centres undefined) gave TCR-CD3 inh 4, PAD4 inh -1, PRMT1 inh 0, ABHD4 inh -4, HTRA1 inh 4, SIAE primary 17* and SIAE confirm 0.
`COc1ccc2[nH]c(O)c(N=O)c2c1` gave TCR-CD3 inh 11, PAD4 inh -2, PRMT1 inh -1, ABHD4 inh 10, HTRA1 inh 9, SIAE primary 26* and SIAE confirm 23*.
`Cc1ccc(S(=O)(=O)N2CCC(C(=O)NCCN3CCOCC3)CC2)cc1C` gave TCR-CD3 inh -3, PAD4 inh 4, PRMT1 inh -1, ABHD4 inh -2, HTRA1 inh 3 and SIAE primary 10.
Screening COc1cc(/C=N\NC(=O)c2ccc(-c3ccccc3)cc2)cc(OC)c1O returned TCR-CD3 inh 2, PAD4 inh -7, PRMT1 inh -3, ABHD4 inh 20, HTRA1 inh -9, SIAE primary 28* and SIAE confirm 10.
COC(=O)[C@H]1C[C@@]2(N3CCCCC3)c3ccccc3N(S(=O)(=O)c3ccccc3)[C@H]2N1 was read as PRMT1 inh 0, ABHD4 inh 4 and SIAE primary 8.
For COc1ccc(N2CCN(CCCNC(=O)CCc3ccc(F)cc3)CC2)cc1 the results were PRMT1 inh 0, ABHD4 inh 4 and SIAE primary 2.
For CC(=O)Nc1ccc(C(=O)CN2C(=O)NC3(CCOc4ccccc43)C2=O)c(F)c1 (centres undefined) the results were TCR-CD3 inh 4, PAD4 inh 4, PRMT1 inh 4, ABHD4 inh 4, HTRA1 inh -11, SIAE primary 19* and SIAE confirm -5.
